NPY-Y2 antag – antagonists of human neuropeptide Y receptor Y2. 140,000 compounds, 0.99% hits. P49146. NPY-Y2 expressing cells, antagonist mode. inhibition, % at 2.7 µM; in the data active = inhibition above about 17%;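 note: 0% = vehicle with agonist challenge and 100% = reference antagonist with challenge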
Target sequence (P49146 whole entry, looked up): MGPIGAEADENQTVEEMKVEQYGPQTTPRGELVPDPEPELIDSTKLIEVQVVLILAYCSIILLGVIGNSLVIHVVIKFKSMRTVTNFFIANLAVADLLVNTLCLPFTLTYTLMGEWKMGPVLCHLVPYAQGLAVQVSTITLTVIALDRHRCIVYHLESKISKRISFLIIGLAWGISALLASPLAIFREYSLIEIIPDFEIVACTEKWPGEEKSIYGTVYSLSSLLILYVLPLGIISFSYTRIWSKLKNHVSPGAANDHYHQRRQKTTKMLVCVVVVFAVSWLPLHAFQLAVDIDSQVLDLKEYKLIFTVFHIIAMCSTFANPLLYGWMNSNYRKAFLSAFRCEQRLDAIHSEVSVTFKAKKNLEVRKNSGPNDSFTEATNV
NPY-Y1 PAM-ag – potentiators or agonists of human neuropeptide Y receptor Y1; P25929; activation, % at 3.6 µM; NPY-Y1 expressing cells, potentiator/agonist activation; AID 1304; 220,000 compounds, 0.37% hits; in the data active = activation above about 33%, passing the limit was not always enough;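 note: cells stimulated with NPY at EC10 then isoproterenol at EC100; 0% = low agonist plus stimulus and 100% = saturating agonist plus stimulus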
Measles CPE – protection of cells from measles virus | protection (pct of control), % at 4 µM | Measles virus-infected cells, CPE protection, absorbance | 140,000 compounds, 1.5% hits; in the data active = protection mostly above about 24%, no sharp cut-off; inactive = mostly below about 26%
NPY2 pot ag – human NPY-Y2 potentiation or agonism, primary screen | 220,000 compounds, 0.45% hits | P49146 | AID 1359 | activation, % at 3.6 µM | cells expressing NPY-Y2, potentiator/agonist read-out; in the data active = activation above about 27%;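 note: cells stimulated with NPY near EC25 plus isoproterenol at EC100; 0% = vehicle plus submaximal agonist and 100% = vehicle plus saturating agonist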
MDM2 E3 inh – inhibitors of human Mdm2 E3 ubiquitin ligase; Q00987; cell-based MDM2 ubiquitination luciferase reporter, 2 h; 0 = plate control, 100 = twice control, blank-subtracted; signal enhancement, % at 5 µM; 210,000 compounds, 0.11% hits;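 active = signal enhancement of 30% or more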;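 note: luminescence tracks abundance of the self-degrading MDM2-luciferase fusion protein; higher signal means inhibition of MDM2 E3 ligase activity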
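Material: Stable MDM2–luciferase fusion reporter cells | Amount: 2000 cells seeded into each well | Dosing: One concentration, 5 µM, with 0.2% DMSO | Incubation: 4 h cell settling then 2 h compound exposure, 37 °C | Measured by: Luciferase luminescence | Read-out basis: % enhancement relative to plate controls after blank subtraction | Benchmarks: Control and blank well means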
NPY Y1 blocker – NPY-Y1 (human) receptor antagonism. P25929. HEK293-CNG Y1 cells, membrane potential fluorescence; NPY at EC95, then isoproterenol. inhibition, % at 3.6 µM. 200,000 compounds, 1% hits;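 active = inhibition above the campaign mean inhibition of all tested compounds plus 3 SD, cut at about 20% in these data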;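 note: 0% = DMSO wells given NPY plus isoproterenol and 100% = isoproterenol alone without NPY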
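Material: HEK293 cells co-expressing NPY Y1 receptor and cyclic-nucleotide gated channel. Timing: compound incubation 1 h at room temperature, readout 45 min post-stimulation. Signal: fluorescence, membrane potential probe.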
Active calls of the source: *; x = no result given. A selection: hits, their analogues and other compounds. The true share with any hit is near 2.8%.

SMILES	NPY-Y2 antag	NPY-Y1 PAM-ag	Measles CPE	NPY2 pot ag	MDM2 E3 inh	NPY Y1 blocker
CCNS(=O)(=O)c1ccc(NC(=O)c2ccc(Cn3cc(Br)cn3)o2)cc1	0	-2	3	7	1	-1
c1ccc(Nc2nc(-c3ccncc3)cs2)cc1	-11	58*	19	44*	-4	-17
CN1CSC2=C(C#N)C(c3cccc(OCc4ccccc4)c3)CC(=O)N2C1 (stereo unspecified)	1	3	63*	-1	-3	3
CCc1ccc(NC(=S)N(CCCN2CCN(C)CC2)Cc2cccs2)cc1	2	-7	53*	-2	-3	0
Cc1cc(SCC(=O)c2ccc3c(c2)OCO3)nc2ccccc12	9	-43	31*	-16	-17	9
O=C(Nc1ccccn1)C(NS(=O)(=O)c1cccc2nsnc12)c1ccccc1 (stereo unspecified)	3	2	7	-15	-15	-3
COc1cc(NC2c3ccccc3C(=O)N2Cc2ccc3c(c2)OCO3)cc(OC)c1 (stereo unspecified)	x	-17	x	-18	-6	x
CCC1(c2ccc(F)cc2)NC(=O)N(CC(=O)c2ccc[nH]2)C1=O (stereo unspecified)	1	11	30*	14	-7	0
COc1cc(CCN2C(=O)N[C@@H](CCc3ccccc3)C(C(C)=O)=C2C)cc(OC)c1OC	2	-20	29*	-2	x	0
S=c1[nH]nc(-c2ccncc2)n1/N=C/c1cccc(Cl)c1	x	7	x	1	-5	x
COc1ccc(/C=N/Nc2snc(SC)c2C#N)cc1OC	-2	24	44*	8	-3	-3
COC(=O)C1=C(NC(=O)CCCCl)CCS1	-1	6	50*	-9	-8	-5
O=C(NCc1ccco1)C(c1ccncc1)N(C(=O)Cc1cccs1)c1ccccc1 (stereo unspecified)	x	1	x	-14	-9	5
CC(=O)NS(=O)(=O)c1ccc2sc(C)nc2c1	x	-38	x	-37	-10	x
O=C(Cc1cccs1)Nc1nc2c(s1)CCCC2	2	-18	93*	6	-45	-1
CC1CC(=O)NN=C1c1ccc(N)c([N+](=O)[O-])c1 (stereo unspecified)	78*	-69	41	-18	-8	65*
COc1cccc(CN2C(=O)C3CCCN3c3ccc(S(=O)(=O)N4CCOCC4)cc32)c1 (stereo unspecified)	-1	-4	13	-2	-1	2
Cc1ccc(N=C2SC(C(=O)Nc3ccc(OC(F)(F)F)cc3)C(N)=C2C(=O)Nc2c(C)cc(C)cc2C)cc1 (stereo unspecified)	-2	29	8	37*	-4	2
O=C(Nc1ccccc1)N1CCn2c(nc3ccccc32)C1	1	6	48*	-6	-9	-4
CCOC(=O)CSc1ccc(C(=O)Nc2ccc(OC)cc2)cn1	x	75*	x	37*	-18	-4
CCCCCCOC(=O)C(C#N)c1nc2ccccc2nc1N1CCN(CC)CC1 (stereo unspecified)	7	4	7	19	-3	5
O=C(NCC1CCCO1)c1c(O)c2cccc3c2n(c1=O)CC3 (stereo unspecified)	2	-5	55*	1	2	-7
Cc1cc(N/C(=N/S(=O)(=O)c2cc(F)ccc2F)c2ccccc2)n(-c2ccccc2)n1	x	6	x	-3	-5	1
COc1ccc(CCNC(=O)c2ccc3ccccc3n2)cc1OC	x	3	x	-19	1	20*
Clc1ccc(COn2c(-c3ccc(Cl)cc3)nc3ccccc32)cc1	61*	-202	4	-149	-10	84*
CCCCCc1c(C)nc(NCc2ccccc2)[nH]c1=O	3	-6	37*	8	4	-1
O=C(COC(=O)/C=C/c1ccccc1)Nc1ccccc1Br	12	-30	11	-10	-10	4
COc1ccc(N2C(=O)CC(N3CCN(S(=O)(=O)c4ccc(Cl)cc4)CC3)C2=O)cc1 (stereo unspecified)	x	34	x	-2	5	-4
O=C(CCc1ccccc1)Nc1c(F)c(F)c(F)c(F)c1F	16	-78	5	-36	-9	33*

Assay outcomes (PubChem)
